# Results from different studies.
# MAPKAPK2: MAP kinase-activated protein kinase 2 (MAPKAPK2, Homo sapiens, UniProt P49137)
# ADAM17: Disintegrin and metalloproteinase domain-containing protein 17 (ADAM17, Homo sapiens, UniProt P78536)
Structure (SMILES),target,read-out,mode,method,concentration,inhibition [%]
CC(C)C[C@H](NC(=O)[C@H](Cc1ccccc1)NC(=O)c1cnccn1)B(O)O,"Cathepsin G (CTSG, Homo sapiens, UniProt P08311)",enzyme activity,inhibitor,,33 µM,61.8
C#Cc1n[nH]c2c(-c3cn([C@@H](C)c4ccccc4)c(=O)[nH]c3=O)cc(F)cc12,MAPKAPK2,enzyme activity,inhibitor,,0.1 µM,11.6
COc1cc(Nc2ncc(F)c(Nc3ccc4c(n3)NC(=O)C(C)(C)O4)n2)cc(OC)c1OC,"Serine/threonine-protein kinase 32B (STK32B, Homo sapiens, UniProt Q9NY57)",binding,,competition with immobilised ligand,10 µM,0
C[C@H](C(=O)N[C@H]1COc2ccccc2[C@@H]1S(C)(=O)=O)c1ccc(F)cc1,"Gamma-aminobutyric acid type B receptor subunit 1 (GABBR1, Homo sapiens, UniProt Q9UBS5)",cell-free assay,,,10 µM,4
C#Cc1n[nH]c2c(-c3cn([C@@H](C)c4ccccn4)c(=O)[nH]c3=O)cc(F)cc12,MAPKAPK2,enzyme activity,inhibitor,,0.1 µM,11.8
O=C(Nc1cccnn1)N1CCN([C@@H]2CCOc3cc(C(F)(F)F)ccc32)CC1,"Motilin receptor (MLNR, Homo sapiens, UniProt O43193)",cell-free assay,,,20 µM,-3
CCOC(=O)c1ccc(OC(=O)CCCCCNC(=N)N)cc1,ADAM17,enzyme activity,inhibitor,,10 µM,7
Cn1cc(-c2cccc(N3CCc4c(sc5c4CC(C)(C)C5)C3=O)c2CO)cc(Nc2ccncn2)c1=O,"Phosphatidylinositol 4,5-bisphosphate 3-kinase catalytic subunit alpha isoform (PIK3CA, Homo sapiens, UniProt P42336)",enzyme activity,inhibitor,,1 µM,14
c1ccc(C(NCCNC(c2ccccc2)c2ccccc2)c2ccccc2)cc1,"Vasopressin V1b receptor (AVPR1B, Homo sapiens, UniProt P47901)",cell-free assay,,,10 µM,0
CC(C)C[C@H](CC(=O)NO)C(=O)N[C@H](C(=O)N[C@@H](C)C(=O)NCCN)C(C)(C)C,ADAM17,enzyme activity,inhibitor,,0.1 µM,0
COc1cc2c(cc1OC)-c1c(oc3cc4c(cc3c1=O)CCO4)CO2,"Glycogen synthase kinase-3 beta (GSK3B, Homo sapiens, UniProt P49841)",enzyme activity,inhibitor,ADP detection,100 µM,14.3
